# Laboratory results published in ChEMBL document CHEMBL3616436, “Synthesis, cytotoxicity and antimicrobial activity of thiourea derivatives incorporating 3-(trifluoromethyl)phenyl moiety” (Eur J Med Chem, 2015).
# Active and inactive are the calls of the source. The rule behind the calls is not given here.
# Tests used:
# Staphylococcus aureus [1] = assay: Ratio of ciprofloxacin MIC to compound MIC for hospital methicillin-resistant Staphylococcus aureus 57/05 after 18 hrs by twofold serial microdilution method; format: functional
# Outline: (§1)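 Ratio of MICs for ciprofloxacin and test agent, each from twofold serial broth microdilution in Mueller-Hinton broth following CLSI guidelines. DMSO stock was diluted in sterile water to 0.125–512 µg/mL, with a final inoculum of 10^5 CFU/mL.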
# Staphylococcus aureus [2] = assay: Ratio of ciprofloxacin MIC to compound MIC for hospital methicillin-resistant Staphylococcus aureus 81/05 after 18 hrs by twofold serial microdilution method; format: functional; outline: as §1
# Poliovirus 1 = assay: Antiviral activity against Poliovirus type 1 ATCC VR-1562 infected in African green monkey Vero 76 cells assessed as reduction of virus-plaque formation after 2 days by crystal violet staining; format: functional, organism-based; settings: Enterovirus C, ATCC VR-1562, Vero, 48 h
# [3] = test system: Staphylococcus epidermidis; assay: Antimicrobial activity against hospital methicillin-resistant Staphylococcus epidermidis 151/04 after 18 hrs by twofold serial microdilution method; format: functional; settings: 151/04, 18 h
# Outline: (§2)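 Twofold serial microdilution in Mueller-Hinton broth. Compound stock was made in DMSO and diluted in sterile water. Tested range was 0.125–512 µg/mL. Final inoculum was 10^5 CFU/mL. Plates were incubated 18 h at 35 °C. MIC is the lowest concentration preventing visible growth.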
# Staphylococcus aureus [4] = assay: Antimicrobial activity against Staphylococcus aureus ATCC 6538 at 400 ug after 18 hrs by disc-diffusion method; format: functional; settings: ATCC 6538, 18 h, read-out: IZ
# Outline: (§3)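 Disc diffusion on Mueller-Hinton II agar per CLSI; 9 mm paper discs loaded with 400 µg compound from DMSO solution, dried, placed on agar; growth inhibition zone diameter read after 18 h at 35°C.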
# [5] = test system: Staphylococcus epidermidis; assay: Ratio of ciprofloxacin MIC to compound MIC for hospital methicillin-resistant Staphylococcus epidermidis 24/04 after 18 hrs by twofold serial microdilution method; format: functional
# Staphylococcus aureus [6] = assay: Antimicrobial activity against Staphylococcus aureus ATCC 29213 after 18 hrs by twofold serial microdilution method; format: functional; settings: ATCC 29213, 18 h
# Staphylococcus aureus [7] = assay: Antimicrobial activity against Staphylococcus aureus NCTC 4163 after 18 hrs by twofold serial microdilution method; format: functional; settings: NCTC 4163, 18 h
# [8] = test system: Mycobacterium tuberculosis; assay: Antimycobacterial activity against drug-sensitive Mycobacterium tuberculosis Spec. 192; format: functional
# Outline: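 Classical test-tube successive-dilution method in Youmans' modification of Proskauer and Beck liquid medium with 10% bovine serum. Inoculum came from 14-day cultures. DMSO stock was 10 mg/mL, diluted geometrically in medium. Tubes were incubated at 37 °C. Concentrations tested were 3.1, 6.2, 12.5, 25, 50 and 100 µg/ml. MIC is the minimum concentration inhibiting growth relative to compound-free tubes.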
# Staphylococcus aureus [9] = assay: Ratio of ciprofloxacin MIC to compound MIC for hospital methicillin-resistant Staphylococcus aureus 522/11 after 18 hrs by twofold serial microdilution method; format: functional; outline: as §1
# Micrococcus luteus [10] = assay: Antimicrobial activity against Micrococcus luteus ATCC 9341 at 400 ug after 18 hrs by disc-diffusion method; format: functional; settings: for zone of inhibition at 400 µg/disc: ATCC 9341, 18 h, read-out: IZ; outline: as §3
# [11] = test system: Staphylococcus epidermidis; assay: Ratio of ciprofloxacin MIC to compound MIC for hospital methicillin-resistant Staphylococcus epidermidis 76/04 after 18 hrs by twofold serial microdilution method; format: functional; outline: as §1
# Bacillus cereus = assay: Antimicrobial activity against Bacillus cereus ATCC 11778 at 400 ug after 18 hrs by disc-diffusion method; format: functional; settings: ATCC 11778, 18 h, read-out: IZ; outline: as §3
# [12] = test system: Mammalian orthoreovirus 1; assay: Antiviral activity against Reovirus type-1 ATCC VR-214 infected in BHK cells assessed as protection against virus-induced cytopathogenicity after 3 to 4 days by MTT assay; format: functional, cell-based; settings: Mammalian orthoreovirus 1, ATCC VR-214, BHK
# Outline: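 Cells seeded in 96-well plates (BHK 5x10^4, MDBK 3x10^4 cells/well), grown overnight to confluence, infected at m.o.i. 0.01 (BHK for Reo-1, MDBK for BVDV); serial compound dilutions in maintenance medium with 0.5% inactivated FBS added after 1 h; viability by MTT after 3–4 days at 37°C; EC50 for 50% protection by linear regression.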
# [13] = test system: Staphylococcus epidermidis; assay: Antimicrobial activity against hospital methicillin-resistant Staphylococcus epidermidis 24/04 after 18 hrs by twofold serial microdilution method; format: functional; settings: 24/04, 18 h; outline: as §2
# [14] = test system: Staphylococcus epidermidis; assay: Antimicrobial activity against Staphylococcus epidermidis ATCC 35984 after 18 hrs by twofold serial microdilution method; format: functional; settings: ATCC 35984, 18 h
# Bacillus subtilis = assay: Antimicrobial activity against Bacillus subtilis ATCC 6633 at 400 ug after 18 hrs by disc-diffusion method; format: functional; settings: ATCC 6633, 18 h, read-out: IZ; outline: as §3
# [15] = test system: Staphylococcus epidermidis; assay: Ratio of ciprofloxacin MIC to compound MIC for hospital methicillin-resistant Staphylococcus epidermidis 31/04 after 18 hrs by twofold serial microdilution method; format: functional; outline: as §1
# [16] = test system: Staphylococcus epidermidis; assay: Ratio of ciprofloxacin MIC to compound MIC for hospital methicillin-resistant Staphylococcus epidermidis 151/04 after 18 hrs by twofold serial microdilution method; format: functional; outline: as §1
# Staphylococcus aureus [17] = assay: Antimicrobial activity against hospital methicillin-resistant Staphylococcus aureus 54/05 after 18 hrs by twofold serial microdilution method; format: functional; settings: 54/05, 18 h; outline: as §2
# Proteus vulgaris = assay: Antimicrobial activity against Proteus vulgaris NCTC 4635 at 400 ug after 18 hrs by disc-diffusion method; format: functional; settings: for zone of inhibition at 400 µg/disc: NCTC 4635, 18 h, read-out: IZ; outline: as §3
# Micrococcus luteus [18] = assay: Antimicrobial activity against Micrococcus luteus ATCC 10240 at 400 ug after 18 hrs by disc-diffusion method; format: functional; settings: for zone of inhibition at 400 µg/disc: ATCC 10240, 18 h, read-out: IZ; outline: as §3
# [19] = test system: Staphylococcus epidermidis; assay: Ratio of ciprofloxacin MIC to compound MIC for hospital methicillin-resistant Staphylococcus epidermidis […]/[…] after 18 hrs by twofold serial microdilution method; format: functional, 16/04
# Staphylococcus aureus [20] = assay: Antimicrobial activity against hospital methicillin-resistant Staphylococcus aureus 53/05 after 18 hrs by twofold serial microdilution method; format: functional; settings: 53/05, 18 h; outline: as §2
# [21] = Cytotoxicity against African green monkey Vero 76 cells assessed as cell viability after 48 to 96 hrs by crystal violet staining; format: cell-based; settings: chlorocebus sabaeus
# [22] = test system: Staphylococcus epidermidis; assay: Antimicrobial activity against hospital methicillin-resistant Staphylococcus epidermidis 23/04 after 18 hrs by twofold serial microdilution method; format: functional; settings: 23/04, 18 h; outline: as §2
# [23] = test system: Human immunodeficiency virus 1; assay: Antiviral activity against HIV1 3B infected in human MT4 cells assessed as protection against virus-induced cytopathogenicity by MTT assay; format: functional, organism-based; settings: Human immunodeficiency virus 1, 3B
# Staphylococcus aureus [24] = assay: Antimicrobial activity against hospital methicillin-resistant Staphylococcus aureus 573/11 after 18 hrs by twofold serial microdilution method; format: functional; settings: 573/11, 18 h; outline: as §2
# [25] = test system: Staphylococcus epidermidis; assay: Antimicrobial activity against hospital methicillin-resistant Staphylococcus epidermidis 63/04 after 18 hrs by twofold serial microdilution method; format: functional; settings: 63/04, 18 h; outline: as §2
# Staphylococcus aureus [26] = assay: Ratio of ciprofloxacin MIC to compound MIC for hospital methicillin-resistant Staphylococcus aureus 53/05 after 18 hrs by twofold serial microdilution method; format: functional; outline: as §1
# Staphylococcus aureus [27] = assay: Ratio of ciprofloxacin MIC to compound MIC for hospital methicillin-resistant Staphylococcus aureus 573/11 after 18 hrs by twofold serial microdilution method; format: functional; outline: as §1
# [28] = test system: Staphylococcus epidermidis; assay: Antimicrobial activity against hospital methicillin-resistant Staphylococcus epidermidis 62/04 after 18 hrs by twofold serial microdilution method; format: functional; settings: 62/04, 18 h; outline: as §2
SMILES,Ratio (Staphylococcus aureus [1]),Ratio (Staphylococcus aureus [2]),EC50 (Poliovirus 1),MIC [3],zone of inhibition at 400 µg/disc (Staphylococcus aureus [4]),Ratio [5],MIC (Staphylococcus aureus [6]),MIC (Staphylococcus aureus [7]),MIC [8],Ratio (Staphylococcus aureus [9]),zone of inhibition at 400 µg/disc (Micrococcus luteus [10]),zone of inhibition at 400 µg/disc (Bacillus cereus),MIC [13],MIC [14],zone of inhibition at 400 µg/disc (Bacillus subtilis),MIC (Staphylococcus aureus [20]),MIC [22],MIC (Staphylococcus aureus [24]),MIC [25],MIC [28],other results
FC(F)(F)c1cccc(NC(=S)Nc2cccc(Br)c2)c1,128,128,> 14 µM,2 µg/mL,29 mm,128,1 µg/mL,1 µg/mL,> 100 µg/mL,128,33 mm,24 mm,4 µg/mL,2 µg/mL,26 mm,1 µg/mL,2 µg/mL,0.25 µg/mL,1 µg/mL,1 µg/mL,Ratio [11]: 128; EC50 [12]: > 10 µM; Ratio [15]: 128; Ratio [16]: 128; MIC (Staphylococcus aureus [17]): 0.5 µg/mL; zone of inhibition at 400 µg/disc (Proteus vulgaris): 12 mm; zone of inhibition at 400 µg/disc (Micrococcus luteus [18]): 30 mm; Ratio [19]: 128; CC50 [21]: 14 µM; EC50 [23]: > 9.2 µM; Ratio (Staphylococcus aureus [26]): 128; Ratio (Staphylococcus aureus [27]): 128
Fc1cccc(NC(=S)Nc2cccc(C(F)(F)F)c2)c1,128,128,> 20 µM,16 µg/mL,20 mm,128,8 µg/mL,4 µg/mL,> 100 µg/mL,128,23 mm,18 mm,8 µg/mL,8 µg/mL,20 mm,4 µg/mL,8 µg/mL,8 µg/mL,16 µg/mL,8 µg/mL,Ratio [11]: 128; EC50 [12]: > 9.4 µM; Ratio [15]: 128; Ratio [16]: 128; MIC (Staphylococcus aureus [17]): 8 µg/mL; inhibition zone (IZ) (Proteus vulgaris): inactive; zone of inhibition at 400 µg/disc (Micrococcus luteus [18]): 21 mm; Ratio [19]: 128; CC50 [21]: 20 µM; EC50 [23]: > 20 µM; Ratio (Staphylococcus aureus [26]): 128; Ratio (Staphylococcus aureus [27]): 128
FC(F)(F)c1cccc(NC(=S)Nc2ccc(Cl)cc2)c1,128,128,> 11 µM,8 µg/mL,13 mm,128,8 µg/mL,8 µg/mL,> 100 µg/mL,128,,12 mm,16 µg/mL,4 µg/mL,12 mm,16 µg/mL,16 µg/mL,8 µg/mL,16 µg/mL,16 µg/mL,inhibition zone (IZ) (Micrococcus luteus [10]): inactive; Ratio [11]: 128; EC50 [12]: > 10 µM; Ratio [15]: 128; Ratio [16]: 128; MIC (Staphylococcus aureus [17]): 16 µg/mL; inhibition zone (IZ) (Proteus vulgaris): inactive; inhibition zone (IZ) (Micrococcus luteus [18]): inactive; Ratio [19]: 128; CC50 [21]: 11 µM; EC50 [23]: > 6.8 µM; Ratio (Staphylococcus aureus [26]): 128; Ratio (Staphylococcus aureus [27]): 128
FC(F)(F)c1cccc(NC(S)=Nc2ccc(Cl)c(Cl)c2)c1,128,128,> 16 µM,1 µg/mL,14 mm,128,0.5 µg/mL,0.5 µg/mL,100 µg/mL,128,15 mm,13 mm,1 µg/mL,1 µg/mL,11 mm,2 µg/mL,1 µg/mL,1 µg/mL,2 µg/mL,1 µg/mL,Ratio [11]: 128; EC50 [12]: > 9.5 µM; Ratio [15]: 128; Ratio [16]: 128; MIC (Staphylococcus aureus [17]): 2 µg/mL; inhibition zone (IZ) (Proteus vulgaris): inactive; zone of inhibition at 400 µg/disc (Micrococcus luteus [18]): 16 mm; Ratio [19]: 128; EC50 [23]: > 9 µM; Ratio (Staphylococcus aureus [26]): 128; Ratio (Staphylococcus aureus [27]): 128
O=C(O)c1cn(C2CC2)c2cc(N3CCNCC3)c(F)cc2c1=O [CIPROFLOXACIN],,,,4 µg/mL,28 mm,,0.5 µg/mL,0.25 µg/mL,,,24 mm,30 mm,64 µg/mL,0.25 µg/mL,40 mm,64 µg/mL,2 µg/mL,64 µg/mL,4 µg/mL,0.125 µg/mL,zone of inhibition at 400 µg/disc (Proteus vulgaris): 36 mm; zone of inhibition at 400 µg/disc (Micrococcus luteus [18]): 22 mm
